Results from BindingDB's records for doi:10.1021/jm049696n (Human Biomolecular Research Institute, 2005).

Tests used:
CYP2E1 = CYP2E1 (Homo sapiens, UniProt P05181); assay: Inhibitory concentration value against human cytochrome P-450 2E1
Method in brief: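 Baculovirus-expressed CYP2E1 (co-expressing P450 reductase and cytochrome b5), 5 nM final, with 10 µM Vivid blue substrate in 0.2 M potassium phosphate pH 8.0. Inhibitor at eight levels from 0.02 to 400 µM, or six from 0.14 to 300 µM. Started with an NADPH-generating system, then 40 min at room temperature. O-dealkylated product read by fluorescence (ex 405/em 460 nm). IC50 is the mean of three experiments.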

CYP3A4 = CYP3A4 (Homo sapiens, UniProt P08684); assay: Inhibitory concentration value against human cytochrome P-450 3A4
Method in brief: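 Human liver microsomes (0.4 mg) in 0.05 M potassium phosphate, pH 7.5, with an NADPH-generating system, DETAPAC and 3 mM MgCl2. Inhibitor at 0.02–400 µM. Started with 0.2 mM testosterone and run 30 min at 37 °C with shaking. Stopped with ethyl acetate, then extracted. 6β-hydroxytestosterone measured by reverse-phase HPLC with UV detection at 254 nm. IC50 values are the mean of at least three determinations ± SD.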

CYP2D6 = CYP2D6 (Homo sapiens, UniProt P10635); assay: Inhibitory concentration value against human cytochrome P-450 2D6
Method in brief: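 Baculovirus insect-cell microsomes coexpressing each CYP with reductase and b5, in 0.2 M potassium phosphate pH 8.0. Vivid blue substrate O-dealkylation used 5 µM substrate with 10 nM enzyme for 2B6, 10 µM with 5 nM for 2C19, 10 µM with 10 nM for 2D6, and 10 µM with 5 nM for 2E1. Inhibitor 0.02–400 or 0.14–300 µM. NADPH-generating system, 40 min at room temperature, fluorescence 405/460 nm. IC50 is the mean of three ± SD.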

Sequence of CYP2D6 (P10635 whole entry): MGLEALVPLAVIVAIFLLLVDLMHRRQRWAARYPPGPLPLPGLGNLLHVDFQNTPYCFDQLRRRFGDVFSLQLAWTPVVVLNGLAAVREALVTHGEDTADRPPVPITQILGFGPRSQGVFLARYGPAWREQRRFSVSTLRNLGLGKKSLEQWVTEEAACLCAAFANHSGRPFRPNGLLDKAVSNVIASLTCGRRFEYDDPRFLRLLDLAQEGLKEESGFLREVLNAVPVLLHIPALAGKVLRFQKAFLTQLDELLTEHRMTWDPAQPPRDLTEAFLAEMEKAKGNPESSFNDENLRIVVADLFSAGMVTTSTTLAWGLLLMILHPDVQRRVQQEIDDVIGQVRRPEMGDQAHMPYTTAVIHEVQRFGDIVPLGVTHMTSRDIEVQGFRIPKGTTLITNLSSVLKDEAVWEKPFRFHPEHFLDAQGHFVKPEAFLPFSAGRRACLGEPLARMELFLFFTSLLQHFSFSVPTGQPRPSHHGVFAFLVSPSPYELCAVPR
Sequence of CYP3A4 (P08684 whole entry): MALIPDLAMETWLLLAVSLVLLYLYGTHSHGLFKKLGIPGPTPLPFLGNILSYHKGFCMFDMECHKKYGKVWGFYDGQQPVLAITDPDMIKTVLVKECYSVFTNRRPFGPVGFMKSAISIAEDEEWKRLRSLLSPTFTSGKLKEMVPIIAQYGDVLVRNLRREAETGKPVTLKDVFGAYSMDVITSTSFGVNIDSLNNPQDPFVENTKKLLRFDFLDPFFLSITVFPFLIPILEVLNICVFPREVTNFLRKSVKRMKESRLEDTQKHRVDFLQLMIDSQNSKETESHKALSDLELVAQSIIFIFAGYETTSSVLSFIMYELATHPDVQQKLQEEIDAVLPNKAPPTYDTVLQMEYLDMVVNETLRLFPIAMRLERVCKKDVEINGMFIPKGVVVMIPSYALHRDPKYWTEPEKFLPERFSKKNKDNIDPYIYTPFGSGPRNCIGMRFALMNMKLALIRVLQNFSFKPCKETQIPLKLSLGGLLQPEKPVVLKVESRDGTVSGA
Sequence of CYP2E1 (P05181 whole entry): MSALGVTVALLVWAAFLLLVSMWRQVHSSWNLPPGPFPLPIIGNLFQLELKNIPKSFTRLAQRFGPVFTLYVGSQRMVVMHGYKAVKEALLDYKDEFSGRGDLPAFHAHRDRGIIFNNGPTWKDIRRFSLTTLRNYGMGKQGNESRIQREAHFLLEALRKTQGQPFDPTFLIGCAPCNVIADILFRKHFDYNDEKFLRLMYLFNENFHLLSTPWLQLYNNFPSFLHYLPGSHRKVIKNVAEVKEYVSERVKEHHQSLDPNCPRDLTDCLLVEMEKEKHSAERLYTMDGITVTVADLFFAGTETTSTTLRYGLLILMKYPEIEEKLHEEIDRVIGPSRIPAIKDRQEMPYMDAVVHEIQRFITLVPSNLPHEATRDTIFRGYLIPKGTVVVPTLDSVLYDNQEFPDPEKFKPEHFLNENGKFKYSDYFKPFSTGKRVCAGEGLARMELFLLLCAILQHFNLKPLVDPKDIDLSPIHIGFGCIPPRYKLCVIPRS

Row | IC50 (CYP2E1) [µM] | Compound | IC50 (CYP3A4) [µM] | IC50 (CYP2D6) [µM]
1 | > 400 | O=NCc1ccc(-c2cccnc2)o1 [US8609708, 24] | > 400 | > 400
2 | – | NCc1ccc(-c2cccnc2)s1 [US8609708, 31] | 77.5 | 197
